Reference: ChEMBL document CHEMBL6177922, “Antibacterial activity of the structurally novel C-2 amine-substituted analogues based on quinoxaline” (RSC Med Chem, 2025)
Values after ≈ are worked out from the molar mass of the structure shown. Active and inactive are the calls of the source. No cut-off for these calls is given here.

How the values were obtained:
[1] = system: Staphylococcus aureus; experiment: Bactericidal activity against methicillin-resistant Staphylococcus aureus assessed as inhibition of bacterial growth at 2 times MIC incubated for 24 hrs by time kill assay; type: functional, organism-based
Procedure, shortened: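 Time-kill: MRSA grown 24 h at 37 °C, adjusted to ~2 × 10^6 CFU mL-1, exposed at 2× or 3× MIC with shaking at 37 °C. Aliquots taken at 0.5–13 h, serially diluted 10-fold in PBS, plated on Mueller–Hinton agar, counted after 24 h at 37 °C. Duplicate.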

[2] = system: Pseudomonas aeruginosa; experiment: Antibacterial activity against drug sensitive Pseudomonas aeruginosa PAO1 assessed as reduction in bacterial growth by broth microdilution method; type: functional
Procedure, shortened: (§1)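 MICs were determined by standard twofold serial broth microdilution in lysogeny broth (LB) medium.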

[3] = Cytotoxicity against human HK-2 cells assessed as inhibition of cell growth incubated for 24 hrs by MTT assay; type: toxicity, cell-based
Procedure, shortened: (§2)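 MTT assay with 24 h exposure of cells to the samples. IC50 is the concentration giving 50% growth inhibition, reported as mean ± S.D. of three independent experiments.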

[4] = system: Klebsiella pneumoniae; experiment: Antibacterial activity against drug-resistant Klebsiella pneumoniae assessed as reduction in bacterial growth by broth microdilution method; type: functional
Procedure, shortened: (§3)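 Twofold serial dilution (microdilution) MIC in lysogeny broth (LB) medium against drug-resistant strains: MRSA USA300, vancomycin-resistant Enterococci, Klebsiella pneumoniae.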

[5] = system: Staphylococcus aureus; experiment: Antibacterial activity against drug sensitive Staphylococcus aureus RN4220 assessed as reduction in bacterial growth by broth microdilution method; type: functional; procedure, shortened: as §1
[6] = system: Staphylococcus aureus; experiment: Antibacterial activity against methicillin-resistant Staphylococcus aureus USA300 assessed as reduction in bacterial growth by broth microdilution method; type: functional; procedure, shortened: as §3
[7] = system: Escherichia coli; experiment: Antibacterial activity against drug sensitive Escherichia coli DH5alpha assessed as reduction in bacterial growth by broth microdilution method; type: functional; procedure, shortened: as §1
[8] = Cytotoxicity against human HEK293 cells assessed as inhibition of cell growth incubated for 24 hrs by MTT assay; type: toxicity, cell-based; procedure, shortened: as §2
[9] = system: MCF7; experiment: Cytotoxicity against human MCF7 cells assessed as inhibition of cell growth incubated for 24 hrs by MTT assay; type: functional, cell-based; conditions: MCF7, 24 h; procedure, shortened: as §2
[10] = system: Enterococcus; experiment: Antibacterial activity against vancomycin-resistant Enterococcus assessed as reduction in bacterial growth by broth microdilution method; type: functional; procedure, shortened: as §3
[11] = system: Bacillus subtilis; experiment: Antibacterial activity against drug sensitive Bacillus subtilis 168 assessed as reduction in bacterial growth by broth microdilution method; type: functional; procedure, shortened: as §1
[12] = system: Staphylococcus aureus; experiment: Antibacterial activity against methicillin-resistant Staphylococcus aureus infected in Kunming mouse corneal infection model assessed as reduction in viable bacterial count at 6 mg/ml, TOP administered 3 times daily for 1 week; type: functional, organism-based; conditions: time 1.0 weeks
Procedure, shortened: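 Corneal infection model: male and female Kunming mice (~20 g) immunosuppressed with daily i.p. cyclophosphamide for 3 days. Anesthetized with i.p. avertin (400 mg kg-1), corneas abraded and given 20 μL MRSA (6 × 10^7 CFU mL-1). From 24 h post-infection, treated by topical smear three times daily for one week. Controls: 5% glucose and 5% vancomycin. Six mice per group. Corneal viable counts measured.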

| SMILES | Activity [1] | MIC [2] | IC50 at 24 h [3] | MIC [4] | MIC [5] | MIC [6] | MIC [7] | IC50 at 24 h [8] | IC50 [9] | MIC [10] | MIC [11] | Activity [12] |
| --- | --- | --- | --- | --- | --- | --- | --- | --- | --- | --- | --- | --- |
| CCn1cc(C(=O)O)c(=O)c2cc(F)c(N3CCNCC3)cc21 | Active | – | – | – | – | – | – | – | – | – | – | – |
| Nc1nc2ccccc2nc1NCCc1ccccc1 | – | 128 µg/mL (≈ 484 µM) | 130 µg/mL (≈ 493 µM) | > 128 µg/mL | 32 µg/mL (≈ 121 µM) | > 128 µg/mL | 128 µg/mL (≈ 484 µM) | 123 µg/mL (≈ 467 µM) | 72.3 µg/mL (≈ 274 µM) | > 128 µg/mL | 64 µg/mL (≈ 242 µM) | – |
| Nc1nc2ccccc2nc1NCCc1ccc(Cl)c(Cl)c1 | – | > 128 µg/mL | – | > 128 µg/mL | > 128 µg/mL | > 128 µg/mL | > 128 µg/mL | – | – | > 128 µg/mL | > 128 µg/mL | – |
| COc1ccc(CCNc2nc3ccccc3nc2N)cc1 | – | 128 µg/mL (≈ 435 µM) | 139 µg/mL (≈ 471 µM) | 64 µg/mL (≈ 217 µM) | 16 µg/mL (≈ 54.4 µM) | 16 µg/mL (≈ 54.4 µM) | 32 µg/mL (≈ 109 µM) | 129 µg/mL (≈ 437 µM) | 71.5 µg/mL (≈ 243 µM) | > 128 µg/mL | 16 µg/mL (≈ 54.4 µM) | – |
| NC[C@H]1O[C@H](O[C@H]2[C@H](O)[C@@H](O[C@H]3O[C@H](CO)[C@@H](O)[C@H](N)[C@H]3O)[C@H](N)C[C@@H]2N)[C@H](O)[C@@H](O)[C@@H]1O [KANAMYCIN] | – | 4 µg/mL (≈ 8.26 µM) | – | 4 µg/mL (≈ 8.26 µM) | 1 µg/mL (≈ 2.06 µM) | 1 µg/mL (≈ 2.06 µM) | 1 µg/mL (≈ 2.06 µM) | – | – | 8 µg/mL (≈ 16.5 µM) | 0.5 µg/mL (≈ 1.03 µM) | – |
| Nc1nc2ccccc2nc1NCCC1CCCCC1 | – | 128 µg/mL (≈ 473 µM) | – | > 128 µg/mL | 128 µg/mL (≈ 473 µM) | 128 µg/mL (≈ 473 µM) | > 128 µg/mL | – | – | > 128 µg/mL | > 128 µg/mL | – |
| Nc1nc2ccccc2nc1NCCCc1ccccc1 | – | > 128 µg/mL | 141 µg/mL (≈ 506 µM) | 128 µg/mL (≈ 460 µM) | 32 µg/mL (≈ 115 µM) | 128 µg/mL (≈ 460 µM) | 128 µg/mL (≈ 460 µM) | 126 µg/mL (≈ 451 µM) | 68.7 µg/mL (≈ 247 µM) | 128 µg/mL (≈ 460 µM) | 64 µg/mL (≈ 230 µM) | – |
| O=c1[nH]cc(F)c(=O)[nH]1 [FLUOROURACIL] | – | – | – | – | – | – | – | – | 0.85 µg/mL (≈ 6.53 µM) | – | – | – |
| COc1cccc(CCNc2nc3ccccc3nc2N)c1 | – | 64 µg/mL (≈ 217 µM) | 142 µg/mL (≈ 483 µM) | 64 µg/mL (≈ 217 µM) | 8 µg/mL (≈ 27.2 µM) | 16 µg/mL (≈ 54.4 µM) | 16 µg/mL (≈ 54.4 µM) | 130 µg/mL (≈ 443 µM) | 74.7 µg/mL (≈ 254 µM) | 128 µg/mL (≈ 435 µM) | 32 µg/mL (≈ 109 µM) | – |
| Nc1nc2ccccc2nc1NCCc1ccc(F)cc1 | – | > 128 µg/mL | – | 128 µg/mL (≈ 453 µM) | 64 µg/mL (≈ 227 µM) | > 128 µg/mL | 128 µg/mL (≈ 453 µM) | – | – | 128 µg/mL (≈ 453 µM) | 64 µg/mL (≈ 227 µM) | – |
| CNc1nc2ccccc2nc1N | – | 128 µg/mL (≈ 735 µM) | – | > 128 µg/mL | 128 µg/mL (≈ 735 µM) | > 128 µg/mL | 128 µg/mL (≈ 735 µM) | – | – | > 128 µg/mL | 64 µg/mL (≈ 367 µM) | – |
| CN[C@H](CC(C)C)C(=O)N[C@H]1C(=O)N[C@@H](CC(N)=O)C(=O)N[C@H]2C(=O)N[C@H]3C(=O)N[C@H](C(=O)N[C@H](C(=O)O)c4cc(O)cc(O)c4-c4cc3ccc4O)[C@H](O)c3ccc(c(Cl)c3)Oc3cc2cc(c3O[C@@H]2O[C@H](CO)[C@@H](O)[C@H](O)[C@H]2O[C@H]2C[C@](C)(N)[C@H](O)[C@H](C)O2)Oc2ccc(cc2Cl)[C@H]1O | – | – | – | – | – | – | – | – | – | – | – | Active |
| Cc1ccc(CCNc2nc3ccccc3nc2N)cc1 | – | 64 µg/mL (≈ 230 µM) | 150 µg/mL (≈ 538 µM) | 64 µg/mL (≈ 230 µM) | 16 µg/mL (≈ 57.5 µM) | 32 µg/mL (≈ 115 µM) | 32 µg/mL (≈ 115 µM) | 136 µg/mL (≈ 487 µM) | 70.9 µg/mL (≈ 255 µM) | > 128 µg/mL | 32 µg/mL (≈ 115 µM) | – |
| Nc1nc2ccccc2nc1NCc1ccc2ccccc2c1 | – | > 128 µg/mL | 147 µg/mL (≈ 488 µM) | > 128 µg/mL | 32 µg/mL (≈ 107 µM) | 64 µg/mL (≈ 213 µM) | 64 µg/mL (≈ 213 µM) | 131 µg/mL (≈ 435 µM) | 69.7 µg/mL (≈ 232 µM) | > 128 µg/mL | 32 µg/mL (≈ 107 µM) | – |
| Nc1nc2ccccc2nc1NCCc1ccc(Br)cc1 | – | 128 µg/mL (≈ 373 µM) | – | > 128 µg/mL | 64 µg/mL (≈ 186 µM) | > 128 µg/mL | 128 µg/mL (≈ 373 µM) | – | – | > 128 µg/mL | 64 µg/mL (≈ 186 µM) | – |
| CCNc1nc2ccccc2nc1N | – | 128 µg/mL (≈ 680 µM) | – | > 128 µg/mL | 128 µg/mL (≈ 680 µM) | > 128 µg/mL | > 128 µg/mL | – | – | 128 µg/mL (≈ 680 µM) | 128 µg/mL (≈ 680 µM) | – |
| Nc1nc2ccccc2nc1NCCC1=CCCCC1 | – | > 128 µg/mL | – | > 128 µg/mL | 64 µg/mL (≈ 238 µM) | > 128 µg/mL | > 128 µg/mL | – | – | > 128 µg/mL | 128 µg/mL (≈ 477 µM) | – |
| Nc1nc2ccccc2nc1NCCc1ccccc1Br | – | 128 µg/mL (≈ 373 µM) | – | 64 µg/mL (≈ 186 µM) | 128 µg/mL (≈ 373 µM) | 128 µg/mL (≈ 373 µM) | > 128 µg/mL | – | – | 128 µg/mL (≈ 373 µM) | 64 µg/mL (≈ 186 µM) | – |
| Nc1nc2ccccc2nc1NCCc1ccccc1F | – | 128 µg/mL (≈ 453 µM) | – | > 128 µg/mL | 64 µg/mL (≈ 227 µM) | 128 µg/mL (≈ 453 µM) | 128 µg/mL (≈ 453 µM) | – | – | 128 µg/mL (≈ 453 µM) | 128 µg/mL (≈ 453 µM) | – |
